Screening results deposited in PubChem BioAssay by several laboratories.
Hits are enriched below; roughly 1.7% of the tested compounds scored in any of these assays.
EBNA-1 inhibitor = blocks EBNA-1 binding to DNA; inhibition, % at 14.8 µM; actives 0.34% (n = 300,000); EBNA-1 DNA binding, fluorescence polarization; in the data active = inhibition above about 28%
PREPL inhibitor = inhibitors of human prolyl oligopeptidase-like enzyme PREPL. recombinant PREPL, fluorescence polarization activity-based probe. inhibition, % at 5.96 µM. actives 0.68% (n = 320,000). AID 2751. Q4J6C6; in the data active = inhibition above about 43%
UBC13 polyUb = human UBC13 polyubiquitination inhibition; P61088; UBC13 polyubiquitin chain formation, TR-FRET; inhibition, % at 20 µM; actives 0.47% (n = 330,000); in the data active = inhibition above about 45%, passing the limit was not always enough
Apaf-1 inh = human Apaf-1 inhibition; O14727; reconstituted apoptosome caspase-3 activity, DEVD-Rh110 fluorescence; inhibition, % at 20 µM; actives 0.71% (n = 330,000); active = inhibition of at least 40% at 20 µM
Target sequence (O14727 whole entry, looked up): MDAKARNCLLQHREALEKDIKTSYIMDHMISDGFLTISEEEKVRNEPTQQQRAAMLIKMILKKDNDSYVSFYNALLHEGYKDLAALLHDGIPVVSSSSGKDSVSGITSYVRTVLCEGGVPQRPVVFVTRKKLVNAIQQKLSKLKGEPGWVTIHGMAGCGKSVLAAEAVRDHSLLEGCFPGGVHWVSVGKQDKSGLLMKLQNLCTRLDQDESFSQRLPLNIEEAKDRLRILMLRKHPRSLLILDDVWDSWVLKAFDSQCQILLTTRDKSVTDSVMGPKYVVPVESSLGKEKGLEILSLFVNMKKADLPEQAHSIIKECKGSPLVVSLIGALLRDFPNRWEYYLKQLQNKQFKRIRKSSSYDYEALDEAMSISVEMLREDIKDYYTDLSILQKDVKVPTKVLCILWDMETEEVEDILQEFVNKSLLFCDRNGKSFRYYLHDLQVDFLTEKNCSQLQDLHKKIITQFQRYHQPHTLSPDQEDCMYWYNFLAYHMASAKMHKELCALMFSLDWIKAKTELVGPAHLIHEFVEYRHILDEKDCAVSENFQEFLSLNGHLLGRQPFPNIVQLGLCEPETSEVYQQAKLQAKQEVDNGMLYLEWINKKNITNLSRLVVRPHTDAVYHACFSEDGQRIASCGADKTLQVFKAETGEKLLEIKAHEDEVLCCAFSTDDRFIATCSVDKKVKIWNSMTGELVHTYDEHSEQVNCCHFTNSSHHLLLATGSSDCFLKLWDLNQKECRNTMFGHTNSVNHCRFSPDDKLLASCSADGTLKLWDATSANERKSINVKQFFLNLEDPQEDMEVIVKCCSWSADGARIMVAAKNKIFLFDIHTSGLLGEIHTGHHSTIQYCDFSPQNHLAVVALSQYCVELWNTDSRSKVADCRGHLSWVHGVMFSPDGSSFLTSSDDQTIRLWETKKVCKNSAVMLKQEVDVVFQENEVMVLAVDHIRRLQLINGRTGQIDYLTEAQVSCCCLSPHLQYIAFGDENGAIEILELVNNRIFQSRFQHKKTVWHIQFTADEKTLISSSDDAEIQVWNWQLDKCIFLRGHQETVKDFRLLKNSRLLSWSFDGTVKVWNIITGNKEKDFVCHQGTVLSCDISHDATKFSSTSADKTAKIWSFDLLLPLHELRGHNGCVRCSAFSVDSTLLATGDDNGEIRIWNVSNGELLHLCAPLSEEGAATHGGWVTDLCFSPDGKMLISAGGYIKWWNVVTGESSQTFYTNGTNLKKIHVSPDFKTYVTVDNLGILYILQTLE
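Assay system: Apoptosome proteins | Medium: pH 7.5 Hepes buffer with CHAPS, BSA, DTT | Also added: Cytochrome c and DEVD-Rh110 substrate | Times: 30 min plus 50 min, RT | Detection: Rhodamine 110 fluorescence at Ex 480/Em 540 nm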
ZTA DNA inh = counter-screen for EBNA-1 inhibitors: inhibitors of Epstein-Barr virus ZTA | P03206 | ZTA-DNA binding, fluorescence polarization | inhibition, % at 11 µM | actives 0.15% (n = 320,000) | AID 2234; in the data active = inhibition above about 33%
Casp3 counter = inhibits human caspase-3 in UBC13 counter-screen; actives 4% (n = 1,400); inhibition, % at 20 µM; Recombinant caspase-3, Caspase-Glo 3/7 luminescence, 60 min; AID 488856; shares compounds with UBC13 polyUb;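 active = mean inhibition across replicates above about 26%, limit read from the data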
UBC13 confirm = human UBC13 polyubiquitin inhibition, confirmed; shares compounds with UBC13 polyUb; UBC13 polyubiquitination, TR-FRET, biochemical; inhibition, % at 10 µM; actives 68% (n = 1,400); AID 488859; in the data active = inhibition above about 45%
Apaf-1 inh conf = confirmation of Apaf-1 inhibitors; reconstituted apoptosome, caspase-3 DEVD-Rh110 fluorescence; actives 25% (n = 1,800); shares compounds with Apaf-1 inh; AID 504614; inhibition, % at 20 µM;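 active = mean inhibition of at least 40% at 20 µM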
Rh110 quench = Rh110 signal interference in Apaf-1 inhibitor counter-screen | shares compounds with Apaf-1 inh | Rh110 fluorescence interference, quenched caspase reaction | activation (fluorescence interference), % at 20 µM | 1,800 tested, under 10 active;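 active = signal rise of 40% or more at 20 µM, treated as a fluorescence artifact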
Large screens that a line does not name were inactive (follow-up assays come after a bar, where shown).

C#CCOCCOCCOCCNc1nc(N2CCN(C(=O)[C@H]([C@@H](C)CC)n3cc([C@@H](N)Cc4ccc(O)cc4)nn3)CC2)nc(N2CCN(C(=O)[C@H](CCCCN)n3cc([C@@H](N)CO)nn3)CC2)n1	UBC13 polyUb 97.6, Apaf-1 inh 52.3 | Casp3 counter inactive | UBC13 confirm 73.1 | Apaf-1 inh conf inactive | Rh110 quench inactive
CCN1CCN(Cc2ccc(NC(=O)c3cc(NC(=O)c4cc(-c5ccc(OC)cc5)n[nH]4)cc(OC)c3)cc2C(F)(F)F)CC1	UBC13 polyUb 60.9, Apaf-1 inh 56.3 | Casp3 counter inactive | UBC13 confirm inactive | Apaf-1 inh conf inactive | Rh110 quench inactive
COc1ccc2nc(C)cc(N/N=C/c3ccc(F)cc3)c2c1	UBC13 polyUb 97.0, Apaf-1 inh 49.6 | Casp3 counter inactive | UBC13 confirm 113.4 | Apaf-1 inh conf inactive | Rh110 quench inactive
O=C(c1c(F)cccc1F)N1CCN(c2ncccn2)CC1	none
CCOC(=O)c1cccc(-n2cccc2/C=C2\NC(=O)N(CC(=O)O)C2=O)c1	none (no result: EBNA-1 inhibitor, ZTA DNA inh)
CCCN(CC(=O)Nc1ccccc1OC)C(=O)Cc1ccc2c(c1)CCC2	none (no result: EBNA-1 inhibitor)
C#CCOCCOCCOCCNc1nc(N2CCN(C(=O)C([C@@H](C)O)n3cc([C@@H](N)CCCCN)nn3)CC2)nc(N2CCN(C(=O)[C@H](CCCCN)n3cc([C@@H](N)CC(N)=O)nn3)CC2)n1 (stereo not given in full)	UBC13 polyUb 103.1, Apaf-1 inh 51.1 (no result: EBNA-1 inhibitor, ZTA DNA inh) | Casp3 counter inactive | UBC13 confirm 106.1 | Apaf-1 inh conf inactive | Rh110 quench inactive
COC(=O)C1=C(C)N(Cc2ccccc2)C(=NCC(C)C)N[C@H]1c1cccc(C(F)(F)F)c1	UBC13 polyUb 72.3, Apaf-1 inh 58.0 (no result: EBNA-1 inhibitor, ZTA DNA inh) | Casp3 counter inactive | UBC13 confirm 74.5 | Apaf-1 inh conf inactive | Rh110 quench inactive
Cc1ccc(N=C2C(=O)Nc3ccccc32)cc1	none
COC(=O)C1=C(C)N(Cc2ccccc2)C(=NCC(C)C)N[C@H]1c1cccc(F)c1	UBC13 polyUb 50.7, Apaf-1 inh 43.8 (no result: EBNA-1 inhibitor, ZTA DNA inh) | Casp3 counter inactive | UBC13 confirm inactive | Apaf-1 inh conf inactive | Rh110 quench inactive
Cc1[nH]n(-c2ccccc2)c(=O)c1-c1ccccc1	none
COC(=O)C1=C(C)N(Cc2ccccc2)C(=NCCc2ccccn2)N[C@H]1c1cccc(C(F)(F)F)c1	UBC13 polyUb 51.7, Apaf-1 inh 48.4 (no result: EBNA-1 inhibitor, ZTA DNA inh) | Casp3 counter inactive | UBC13 confirm 58.1 | Apaf-1 inh conf inactive | Rh110 quench inactive
NC1=NC[C@H](Cc2ccccc2)N1CCc1cc(C(F)(F)F)cc(C(F)(F)F)c1	UBC13 polyUb 80.1, Apaf-1 inh 53.5 | Casp3 counter inactive | UBC13 confirm 45.0 | Apaf-1 inh conf inactive | Rh110 quench inactive
C=CCn1c(SCC(=O)N(CC)C2CCS(=O)(=O)C2)nnc1-c1ccccc1 (stereo not given)	UBC13 polyUb 54.2, Apaf-1 inh 61.4 (no result: EBNA-1 inhibitor) | Casp3 counter inactive | UBC13 confirm 53.4 | Apaf-1 inh conf inactive | Rh110 quench inactive
COc1ccccc1-c1oc2ccccc2c1C#CC1(N)CCCCC1	UBC13 polyUb 69.5, Apaf-1 inh 68.1 (no result: EBNA-1 inhibitor) | Casp3 counter inactive | UBC13 confirm 70.2 | Apaf-1 inh conf inactive | Rh110 quench inactive
C[C@H](CO)N1C[C@H](C)[C@@H](CN(C)C(=O)NC2CCCCC2)Oc2c(NC(=O)CCC(F)(F)F)cccc2C1=O	none (no result: EBNA-1 inhibitor, ZTA DNA inh)
Cc1c(CCOC(=O)C2C3CC4CC(C3)CC2C4)sc[n+]1CC(=O)c1ccc(Br)cc1 (stereo not given)	UBC13 polyUb 46.9, Apaf-1 inh 50.2 | Casp3 counter inactive | UBC13 confirm 75.0 | Apaf-1 inh conf inactive | Rh110 quench inactive
COC(=O)C1=C(C)N(Cc2ccccc2)C(=NCc2ccc(OC)cc2)N[C@H]1c1cccc(F)c1	UBC13 polyUb 74.2, Apaf-1 inh 55.6 | Casp3 counter inactive | UBC13 confirm 65.6 | Apaf-1 inh conf inactive | Rh110 quench inactive
c1ccc(CNc2nc(NCc3ccccc3)c3ccccc3n2)cc1	UBC13 polyUb 75.1, Apaf-1 inh 65.9 | Casp3 counter inactive | UBC13 confirm 91.7 | Apaf-1 inh conf inactive | Rh110 quench inactive
CN(C)CCCNC(=O)CC1C[C@H](C(=O)N2CCCCC2)[C@@]2(CCc3ccccc3)c3[nH]c4ccccc4c3CCN2C1=O (stereo not given in full)	UBC13 polyUb 47.1, Apaf-1 inh 45.9 (no result: EBNA-1 inhibitor, ZTA DNA inh) | Casp3 counter inactive | UBC13 confirm inactive | Apaf-1 inh conf inactive | Rh110 quench inactive
CCCCN(CCCC)CCNC(=O)CNC(=O)c1cccs1	none
COC(=O)C1=C(C)N(Cc2ccccc2)C(=NCc2ccccc2)N[C@H]1c1cccc(C(F)(F)F)c1	UBC13 polyUb 76.5, Apaf-1 inh 64.7 (no result: EBNA-1 inhibitor, ZTA DNA inh) | Casp3 counter inactive | UBC13 confirm 82.5 | Apaf-1 inh conf inactive | Rh110 quench inactive
O=C(NCc1ccccc1)C1=C[C@H](c2coc3ccccc3c2=O)C[C@H](OCc2ccc(CO)cc2)O1	none
CCN1CCN(Cc2ccc(NC(=O)c3cc(NC(=O)c4cncc(-c5cccs5)c4)cc(OC)c3)cc2C(F)(F)F)CC1	UBC13 polyUb 102.2, Apaf-1 inh 67.9 | Casp3 counter inactive | UBC13 confirm 90.7 | Apaf-1 inh conf inactive | Rh110 quench inactive
Cc1ccc(OCC(=O)Nc2ccc(N3CCN(C(=O)c4ccc(C)cc4)CC3)cc2)cc1	none
COc1cc(C(=O)N/N=C/c2coc3ccc(Cl)cc3c2=O)ccc1O	none
COC(=O)C1=C(C)N(Cc2ccccc2)C(=NCCc2cccnc2)N[C@H]1c1ccc(Br)cc1	UBC13 polyUb 48.2, Apaf-1 inh 51.3 (no result: EBNA-1 inhibitor, ZTA DNA inh) | Casp3 counter inactive | UBC13 confirm inactive | Apaf-1 inh conf inactive | Rh110 quench inactive
C#CCOCCOCCOCCNc1nc(N2CCN(C(=O)[C@H](CCCCN)n3cc([C@@H](N)CC(N)=O)nn3)CC2)nc(N2CCN(C(=O)[C@H](CCCCN)n3cc([C@@H](N)CC(N)=O)nn3)CC2)n1	UBC13 polyUb 108.4, Apaf-1 inh 55.2 (no result: EBNA-1 inhibitor, ZTA DNA inh) | Casp3 counter inactive | UBC13 confirm 111.0 | Apaf-1 inh conf inactive | Rh110 quench inactive
COCCn1c(=N)c(C(=O)NCCc2ccc(OC)cc2)cc2c(=O)n3cccc(C)c3nc21	none
CC1(C)Cc2c(cnn2-c2cccc(F)c2)C(NC(=O)c2csnn2)C1 (stereo not given)	none
Cc1cc(Cl)ccc1OCC(=O)Nc1ccncc1	none
